The source made the active and inactive calls. The calls are words filed in the database; no cut-off is given here.
How the values were obtained:
NCI-H1975 [1] = experiment: Antiproliferative activity against human NCI-H1975 cells assessed as inhibition of cell growth measured after 72 hrs by CCK-8 assay; format: functional, cell-based; details: NCI-H1975, 72 h
Summary of the method: (§1)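 Cells seeded at 3000 cells/well in 96-well plates and treated with graded compound concentrations one day later for 72 h. CCK-8 was added for 1–4 h and absorbance read at 450 nm. Lung cancer lines were kept in RPMI 1640 with 10% fetal calf serum at 37 °C and 5% CO₂.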

HCC827 = experiment: Antiproliferative activity against human HCC827 cells assessed as inhibition of cell growth measured after 72 hrs by CCK-8 assay; format: functional, cell-based; details: HCC827, 72 h; summary of the method: as §1
BaF3 = experiment: Antiproliferative activity against mouse BaF3 cells assessed as inhibition of cell growth measured after 72 hrs by CCK-8 assay; format: functional, cell-based; details: BaF3, 72 h; summary of the method: as §1
BJ = experiment: Cytotoxicity against human BJ cells assessed as inhibition of cell growth measured after 72 hrs by CCK-8 assay; format: cell-based; summary of the method: as §1
[2] = tested on: Protein cereblon/Epidermal growth factor receptor (Homo sapiens), P00533+Q96SW2 [L858R,T790M]; experiment: Protac activity at CRBN/EGFR L858R/T790M mutant in human NCI-H1975 cells assessed as induction of EGFR degradation measured after 16 hrs by Western blot assay; format: cell-based
Summary of the method: (§2)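 Cells seeded at 1-3X10^5/well and treated one day later with compounds at the concentrations and times given. Lysed in RIPA buffer with protease inhibitors. 15 µg protein run on 8% SDS-PAGE, transferred to nitrocellulose, probed for EGFR or phospho-EGFR, ECL detection. Lung lines kept in RPMI 1640 with 10% fetal calf serum, 37 °C, 5% CO2. DC50 is an estimated value. Repeated more than 3 times.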

[3] = target: T1, Protein cereblon/Epidermal growth factor receptor (Homo sapiens, UniProt P00533+Q96SW2); experiment: Protac activity at CRBN/EGFR in mouse BaF3 cells assessed as induction of EGFR degradation by Western blot assay; format: cell-based
[4] = tested on: Protein cereblon/Epidermal growth factor receptor (Homo sapiens), P00533+Q96SW2 [L858R,T790M]; experiment: Protac activity at CRBN/EGFR L858R/T790M mutant in human NCI-H1975 cells assessed as induction of EGFR degradation at 50 nM measured after 16 hrs by Western blot assay; format: cell-based; summary of the method: as §2
[5] = tested on: Protein cereblon/Epidermal growth factor receptor (Homo sapiens), P00533+Q96SW2 [L858R,T790M]; experiment: Protac activity at CRBN/EGFR L858R/T790M mutant in human NCI-H1975 cells assessed as induction of EGFR degradation measured after 48 hrs by Western blot assay; format: cell-based; details: dose 30-500 nM; summary of the method: as §2
[6] = tested on: Protein cereblon/Epidermal growth factor receptor (Homo sapiens), P00533+Q96SW2 [L858R,T790M]; experiment: Protac activity at CRBN/EGFR L858R/T790M mutant in human NCI-H1975 cells assessed as induction of EGFR degradation at 300 nM measured after 8 to 72 hrs by Western blot assay relative to control; format: cell-based; details: time 8-72 hrs
[7] = tested on: Protein cereblon/Epidermal growth factor receptor (Homo sapiens), P00533+Q96SW2 [L858R,T790M]; experiment: Protac activity at CRBN/EGFR L858R/T790M mutant in human NCI-H1975 cells assessed as induction of EGFR degradation at 300 nM incubated for 24 hrs followed by compound washout and measured 72 hrs after drug removal by Western blot assay; format: cell-based
Summary of the method: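 H1975 cells were treated with 300 nM PROTAC for 24 h. Medium was removed, cells were washed 3 times with PBS, and fresh RPMI 1640 with 10% fetal calf serum was added. Cells were harvested at time points up to 72 h after drug removal, and total EGFR was measured by Western blot.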

[8] = tested on: Protein cereblon/Epidermal growth factor receptor (Homo sapiens), P00533+Q96SW2 [L858R,T790M]; experiment: Protac activity at CRBN/EGFR L858R/T790M mutant in human NCI-H1975 cells assessed as induction of EGFR degradation at 0.3 uM pre-incubated for 2 hrs in the presence of MLN4924 and measured after 16 hrs by Western blot assay; format: cell-based; details: time 18.0 hrs
[9] = tested on: Protein cereblon/Epidermal growth factor receptor (Homo sapiens), P00533+Q96SW2 [L858R,T790M]; experiment: Protac activity at CRBN/EGFR L858R/T790M mutant in human NCI-H1975 cells assessed as increase in ratio of LC3B2 to LC3B1 at 30 to 300 nM measured after 16 hrs by Western blot assay; format: cell-based; details: dose 30-300 nM
Summary of the method: (§3)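 H1975 cells in RPMI 1640 with 10% serum. Autophagy was read by Western blot as the LC3B II/LC3B I ratio. Serum-free medium and rapamycin served as autophagy-inducing positive controls, and rapamycin was also combined with degrader. Where pretreatment applied, compounds were added for 2 h before a 16 h PROTAC treatment.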

[10] = tested on: Protein cereblon/Epidermal growth factor receptor (Homo sapiens), P00533+Q96SW2 [L858R,T790M]; experiment: Protac activity at CRBN/EGFR L858R/T790M mutant in human NCI-H1975 cells assessed as increase in ratio of LC3B2 to LC3B1 at 30 to 300 nM preincubated for 2 hrs in presence of Rapamycin and measured after 16 hrs by Western blot assay; format: cell-based; details: dose 30-300 nM, time 18.0 hrs; summary of the method: as §3
NCI-H1975 [11] = experiment: Induction of apoptosis in human NCI-H1975 cells expressing EGFR L858R/T790M mutant assessed as increase in number of apoptotic cells measured after 72 hrs by Annexin-V/FITC staining based flow cytometry method; format: functional, cell-based
Summary of the method: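 H1975 cells (8 × 10⁴/well, 12-well plates) treated one day after seeding at graded concentrations for 72 h. Collected, stained with Annexin V-FITC, and apoptosis measured by flow cytometry.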

[12] = target: T1, Protein cereblon/Epidermal growth factor receptor; experiment: Protac activity at CRBN/EGFR in human PC-9 cells assessed as induction of EGFR degradation by Western blot assay relative to control; format: cell-based
Summary of the method: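 PC9 cells (EGFR Ex19del) seeded at 1–3 × 10⁵/well in 12-well plates and treated the next day with graded degrader concentrations for 48 h. Lysed in RIPA buffer with protease inhibitors, 15 µg protein resolved on 8% SDS-PAGE, and EGFR detected by immunoblot with ECL. DC50 estimated from blots; experiments repeated more than 3 times.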

[13] = tested on: Protein cereblon/Epidermal growth factor receptor (Homo sapiens), P00533+Q96SW2 [L858R,T790M]; experiment: Protac activity at CRBN/EGFR L858R/T790M mutant in human NCI-H1975 cells assessed as induction of EGFR degradation at 30 nM measured after 16 hrs by Western blot assay; format: cell-based; summary of the method: as §2
NCI-H1975 [14] = experiment: Antimigratory activity in human NCI-H1975 cells expressing EGFR L858R/T790M mutant at 300 to 500 nM measured after 24 hrs by wound healing assay; format: functional, cell-based; details: dose 300-500 nM
Summary of the method: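 H1975 cells seeded in 24-well plates, scratched at confluence with a pipette tip 24 h later and washed three times with PBS. Then incubated with degrader at 300 or 500 nM. Six photos per well taken at set time points, and the uncovered wound area quantified.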

NCI-H1975 [15] = experiment: Inhibition of cell invasion in human NCI-H1975 cells expressing EGFR L858R/T790M mutant assessed at 500 nM measured after 18 hrs by transwell assay; format: functional; set-up: scale not given: the % may be the effect or the level left
Summary of the method: (§4)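 GFP-expressing H1975 cells were trypsinised and resuspended in serum-free medium containing compound. Seeded into Matrigel-coated transwell inserts (8 µm pores) above RPMI 1640 full growth medium, at 37 °C and 5% CO₂. Invaded cells imaged by fluorescence microscopy in five random fields per insert and counted. Three independent repeats.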

NCI-H1975 [16] = experiment: Inhibition of cell invasion in human NCI-H1975 cells expressing EGFR L858R/T790M mutant assessed at 500 nM measured after 42 hrs by transwell assay; format: functional; set-up: scale not given: the % may be the effect or the level left; summary of the method: as §4

SMILES	IC50 (NCI-H1975 [1]) [µM]	IC50 (HCC827) [µM]	IC50 (BaF3) [µM]	IC50 (BJ) [µM]	Activity [2]	DC50 [3] [µM]	Activity [4]	Activity [5]	Activity [6] [%]	Activity [7]	Activity [8]	Activity [9]	Activity [10]	Activity (NCI-H1975 [11])	%max [12] [%]	Activity [13]	Activity (NCI-H1975 [14])	Activity (NCI-H1975 [15]) [%]	Activity (NCI-H1975 [16]) [%]
C=CC(=O)Nc1cc2c(Nc3ccc(F)c(Cl)c3)ncnc2cc1OCCCN1CCN(C(=O)CCCCCNc2cccc3c2C(=O)N(C2CCC(=O)NC2=O)C3=O)CC1 (configuration not stated)	0.0221	0.00212	0.0713	> 10	Active	0.1	Active	Dose-Dependent Effect	98	Active	inactive	Active	Active	Active	40	–	–	–	–
C=CC(=O)Nc1cc2c(Nc3ccc(F)c(Cl)c3)ncnc2cc1OCCCN1CCN(C(=O)CCCCCCNc2cccc3c2C(=O)N(C2CCC(=O)NC2=O)C3=O)CC1 (configuration not stated)	0.0265	0.00115	0.0513	> 10	Active	0.1	–	Dose-Dependent Effect	98	Active	inactive	Active	Active	Active	–	Active	Active	38	40

Source: ChEMBL document CHEMBL4825665, “Effective degradation of EGFRL858R+T790M mutant proteins by CRBN-based PROTACs through both proteosome and autophagy/lysosome degradation systems” (Eur J Med Chem, 2021)
